Columns and labels:
[1] = biological target: T1, Beta-adrenergic receptor kinase 1 (Homo sapiens) (UniProt P25098); test: Inhibition of human recombinant BARK1 at 40 nM in presence of ATP by radiometric assay relative to control
T1 sequence (whole entry): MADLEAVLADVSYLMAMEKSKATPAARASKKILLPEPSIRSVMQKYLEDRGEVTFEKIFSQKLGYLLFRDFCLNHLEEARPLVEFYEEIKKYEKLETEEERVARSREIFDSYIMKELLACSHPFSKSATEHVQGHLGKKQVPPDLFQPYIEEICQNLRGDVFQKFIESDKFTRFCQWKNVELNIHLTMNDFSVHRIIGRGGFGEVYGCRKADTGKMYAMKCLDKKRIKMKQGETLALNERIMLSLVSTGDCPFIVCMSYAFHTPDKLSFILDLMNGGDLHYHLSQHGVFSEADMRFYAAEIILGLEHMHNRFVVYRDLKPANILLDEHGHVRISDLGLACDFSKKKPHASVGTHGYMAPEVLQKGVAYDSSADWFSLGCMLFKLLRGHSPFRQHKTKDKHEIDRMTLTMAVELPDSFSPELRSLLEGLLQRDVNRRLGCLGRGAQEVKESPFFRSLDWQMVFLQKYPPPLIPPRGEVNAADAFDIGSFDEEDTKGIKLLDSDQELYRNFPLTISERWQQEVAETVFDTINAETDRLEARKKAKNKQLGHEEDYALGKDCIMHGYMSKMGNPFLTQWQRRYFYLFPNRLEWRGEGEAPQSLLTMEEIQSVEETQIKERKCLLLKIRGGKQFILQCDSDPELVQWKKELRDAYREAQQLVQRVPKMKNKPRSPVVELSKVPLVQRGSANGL
Method in brief: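 Part of a radiometric in vitro activity panel of 327 recombinant human kinases. Each kinase was tested in duplicate at one inhibitor concentration. Activity remaining was expressed as a percentage of the vehicle control, and percent inhibition was taken as 100 minus that value.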

[2] = biological target: cAMP-dependent protein kinase catalytic subunit alpha (Homo sapiens) (UniProt P17612); test: Inhibition of human recombinant PKACalpha at 40 nM in presence of ATP by radiometric assay relative to control
[3] = biological target: Serine-protein kinase ATM (Homo sapiens) (UniProt Q13315); test: Inhibition of human recombinant ATM at 40 nM related to control ULK1
Method in brief: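 Radiometric activity assays in a panel of 327 human recombinant kinases, each run in duplicate at one inhibitor concentration. Activity remaining is expressed as percent of vehicle control, and percent inhibition is calculated as 100% minus percent activity remaining.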

[4] = biological target: Cyclin-dependent kinase 9 (Homo sapiens) (UniProt P50750); test: Inhibition of human recombinant CDK9 at 40 nM related to control ULK1
[5] = biological target: Transient receptor potential cation channel subfamily M member 7 (Homo sapiens) (UniProt Q96QT4); test: Inhibition of human recombinant ChaK1 at 40 nM related to control ULK1
[6] = biological target: Death-associated protein kinase 3 (Homo sapiens) (UniProt O43293); test: Inhibition of human recombinant DAPK3 at 40 nM related to control ULK1
[7] = biological target: Ephrin type-A receptor 5 (Homo sapiens) (UniProt P54756); test: Inhibition of human recombinant EphA5 at 40 nM related to control ULK1
[8] = biological target: MAP/microtubule affinity-regulating kinase 3 (Homo sapiens) (UniProt P27448); test: Inhibition of human recombinant MARK3 at 40 nM related to control ULK1
[9] = biological target: Serine/threonine-protein kinase PRP4 homolog (Homo sapiens) (UniProt Q13523); test: Inhibition of human recombinant PRP4 at 40 nM related to control ULK1
[10] = biological target: Macrophage-stimulating protein receptor (Homo sapiens) (UniProt Q04912); test: Inhibition of human recombinant RON at 40 nM related to control ULK1
[11] = biological target: Mitogen-activated protein kinase 9 (Homo sapiens) (UniProt P45984); test: Inhibition of human recombinant JNK2 at 500 nM related to control ULK1
[12] = biological target: Serine/threonine-protein kinase 25 (Homo sapiens) (UniProt O00506); test: Inhibition of human recombinant YSK1 at 500 nM related to control ULK1
[13] = biological target: Dual specificity protein kinase CLK3 (Homo sapiens) (UniProt P49761); test: Inhibition of human recombinant CLK3 at 15 nM in presence of ATP by radiometric assay relative to control
[14] = biological target: T2, Serine/threonine-protein kinase PLK4 (Homo sapiens) (UniProt O00444); test: Inhibition of human recombinant PLK4 at 15 nM in presence of ATP by radiometric assay relative to control
T2 sequence (whole entry): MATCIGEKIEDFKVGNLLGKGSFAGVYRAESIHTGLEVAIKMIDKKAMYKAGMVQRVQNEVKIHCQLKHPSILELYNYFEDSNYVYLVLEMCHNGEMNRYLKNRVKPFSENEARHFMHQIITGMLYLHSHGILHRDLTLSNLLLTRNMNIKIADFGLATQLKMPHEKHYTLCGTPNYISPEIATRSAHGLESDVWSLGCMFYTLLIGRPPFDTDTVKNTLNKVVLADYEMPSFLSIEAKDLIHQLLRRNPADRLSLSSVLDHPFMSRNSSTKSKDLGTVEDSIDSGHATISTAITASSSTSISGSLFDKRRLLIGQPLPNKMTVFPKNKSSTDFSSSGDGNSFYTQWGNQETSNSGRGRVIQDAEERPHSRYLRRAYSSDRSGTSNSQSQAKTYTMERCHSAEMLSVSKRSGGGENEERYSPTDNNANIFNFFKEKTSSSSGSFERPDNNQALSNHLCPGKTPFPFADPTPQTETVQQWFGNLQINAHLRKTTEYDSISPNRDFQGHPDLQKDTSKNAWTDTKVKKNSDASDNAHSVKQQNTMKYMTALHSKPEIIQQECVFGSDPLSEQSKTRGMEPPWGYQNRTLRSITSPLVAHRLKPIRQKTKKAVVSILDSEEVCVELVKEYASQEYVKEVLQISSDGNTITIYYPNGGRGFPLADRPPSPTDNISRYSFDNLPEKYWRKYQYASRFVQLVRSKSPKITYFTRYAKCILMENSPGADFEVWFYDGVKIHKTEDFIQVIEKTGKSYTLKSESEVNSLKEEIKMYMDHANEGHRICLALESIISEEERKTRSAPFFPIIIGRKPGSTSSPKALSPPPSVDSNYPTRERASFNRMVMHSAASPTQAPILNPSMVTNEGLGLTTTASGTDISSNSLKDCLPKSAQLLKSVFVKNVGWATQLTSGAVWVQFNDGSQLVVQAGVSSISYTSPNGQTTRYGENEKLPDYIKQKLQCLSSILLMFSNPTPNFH

[15] = biological target: Cyclin-dependent kinase-like 3 (Homo sapiens) (UniProt Q8IVW4); test: Inhibition of human recombinant CDKL3 at 15 nM related to control ULK1

Chain of Dual specificity protein kinase CLK3 (Homo sapiens) (P49761 whole entry, looked up): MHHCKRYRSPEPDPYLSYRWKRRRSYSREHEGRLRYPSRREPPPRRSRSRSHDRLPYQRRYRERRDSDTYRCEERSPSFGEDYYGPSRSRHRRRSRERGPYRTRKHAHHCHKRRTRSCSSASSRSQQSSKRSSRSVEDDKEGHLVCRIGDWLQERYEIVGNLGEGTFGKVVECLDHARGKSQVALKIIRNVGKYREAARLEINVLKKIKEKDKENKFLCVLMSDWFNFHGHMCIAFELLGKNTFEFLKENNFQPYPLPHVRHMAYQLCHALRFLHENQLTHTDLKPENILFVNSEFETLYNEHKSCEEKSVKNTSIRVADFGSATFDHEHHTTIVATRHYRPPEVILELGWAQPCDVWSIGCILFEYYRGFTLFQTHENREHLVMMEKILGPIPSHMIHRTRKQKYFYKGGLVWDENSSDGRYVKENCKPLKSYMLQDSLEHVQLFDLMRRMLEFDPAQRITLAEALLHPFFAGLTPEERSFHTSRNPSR
Chain of Transient receptor potential cation channel subfamily M member 7 (Homo sapiens) (Q96QT4 whole entry): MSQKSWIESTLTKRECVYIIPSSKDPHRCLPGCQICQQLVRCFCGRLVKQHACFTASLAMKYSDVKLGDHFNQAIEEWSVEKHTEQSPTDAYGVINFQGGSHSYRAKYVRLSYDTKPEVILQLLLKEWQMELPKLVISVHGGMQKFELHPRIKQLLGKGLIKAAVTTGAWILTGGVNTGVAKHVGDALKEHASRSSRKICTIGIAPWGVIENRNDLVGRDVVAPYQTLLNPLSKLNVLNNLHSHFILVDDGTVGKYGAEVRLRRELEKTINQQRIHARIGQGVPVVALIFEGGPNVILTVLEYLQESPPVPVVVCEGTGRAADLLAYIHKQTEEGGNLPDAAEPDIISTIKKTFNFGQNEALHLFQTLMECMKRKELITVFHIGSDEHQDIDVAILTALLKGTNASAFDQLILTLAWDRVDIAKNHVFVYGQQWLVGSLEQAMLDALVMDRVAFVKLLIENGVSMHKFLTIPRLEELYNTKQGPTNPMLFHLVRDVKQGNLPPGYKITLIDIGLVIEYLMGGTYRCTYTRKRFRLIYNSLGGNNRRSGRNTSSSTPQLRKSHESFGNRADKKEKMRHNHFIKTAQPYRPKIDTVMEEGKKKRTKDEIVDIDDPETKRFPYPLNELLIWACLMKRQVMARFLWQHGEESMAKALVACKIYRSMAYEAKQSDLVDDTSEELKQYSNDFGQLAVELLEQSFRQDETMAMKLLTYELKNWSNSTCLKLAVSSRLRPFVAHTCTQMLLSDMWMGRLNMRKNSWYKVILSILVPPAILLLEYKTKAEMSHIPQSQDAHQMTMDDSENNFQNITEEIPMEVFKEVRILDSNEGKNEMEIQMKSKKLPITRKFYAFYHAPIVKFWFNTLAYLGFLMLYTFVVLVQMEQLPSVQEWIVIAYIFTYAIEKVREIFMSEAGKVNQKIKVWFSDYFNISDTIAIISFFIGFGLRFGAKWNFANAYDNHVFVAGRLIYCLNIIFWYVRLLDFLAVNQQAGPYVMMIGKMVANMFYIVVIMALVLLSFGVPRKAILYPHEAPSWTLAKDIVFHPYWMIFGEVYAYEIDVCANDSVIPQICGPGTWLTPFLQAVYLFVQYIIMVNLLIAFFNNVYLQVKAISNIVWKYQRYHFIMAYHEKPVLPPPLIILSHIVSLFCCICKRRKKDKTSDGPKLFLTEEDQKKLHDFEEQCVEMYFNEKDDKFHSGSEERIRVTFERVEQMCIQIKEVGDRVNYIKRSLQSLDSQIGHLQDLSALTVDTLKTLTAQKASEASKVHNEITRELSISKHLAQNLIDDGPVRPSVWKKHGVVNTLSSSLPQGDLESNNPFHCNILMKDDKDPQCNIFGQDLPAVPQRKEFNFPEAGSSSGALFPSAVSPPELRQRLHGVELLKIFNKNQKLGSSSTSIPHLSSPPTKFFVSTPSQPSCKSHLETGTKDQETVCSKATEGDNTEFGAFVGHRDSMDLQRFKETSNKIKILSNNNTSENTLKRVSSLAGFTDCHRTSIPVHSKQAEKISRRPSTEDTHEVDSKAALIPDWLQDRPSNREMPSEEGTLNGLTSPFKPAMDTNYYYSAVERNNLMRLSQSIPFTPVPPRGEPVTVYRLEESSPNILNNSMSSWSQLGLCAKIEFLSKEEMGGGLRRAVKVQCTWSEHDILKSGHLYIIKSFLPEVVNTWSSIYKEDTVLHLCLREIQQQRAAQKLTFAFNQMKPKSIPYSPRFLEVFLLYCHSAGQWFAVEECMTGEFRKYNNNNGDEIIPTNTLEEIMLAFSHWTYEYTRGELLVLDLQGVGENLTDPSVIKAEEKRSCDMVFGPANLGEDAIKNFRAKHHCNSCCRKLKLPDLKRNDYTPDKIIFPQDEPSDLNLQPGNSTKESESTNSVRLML
Chain of Death-associated protein kinase 3 (Homo sapiens) (O43293 whole entry, looked up): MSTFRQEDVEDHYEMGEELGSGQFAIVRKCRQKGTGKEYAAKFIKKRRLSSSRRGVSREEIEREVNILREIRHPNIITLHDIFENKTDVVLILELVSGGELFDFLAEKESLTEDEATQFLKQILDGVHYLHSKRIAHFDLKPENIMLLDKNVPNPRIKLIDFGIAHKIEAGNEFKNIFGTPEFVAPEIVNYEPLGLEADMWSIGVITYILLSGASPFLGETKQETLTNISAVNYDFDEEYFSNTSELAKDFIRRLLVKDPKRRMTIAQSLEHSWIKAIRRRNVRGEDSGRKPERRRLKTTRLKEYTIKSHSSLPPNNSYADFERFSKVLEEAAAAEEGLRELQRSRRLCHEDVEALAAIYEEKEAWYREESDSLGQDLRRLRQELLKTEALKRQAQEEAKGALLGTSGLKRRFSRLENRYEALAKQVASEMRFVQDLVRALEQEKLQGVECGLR
Chain of MAP/microtubule affinity-regulating kinase 3 (Homo sapiens) (P27448 whole entry, looked up): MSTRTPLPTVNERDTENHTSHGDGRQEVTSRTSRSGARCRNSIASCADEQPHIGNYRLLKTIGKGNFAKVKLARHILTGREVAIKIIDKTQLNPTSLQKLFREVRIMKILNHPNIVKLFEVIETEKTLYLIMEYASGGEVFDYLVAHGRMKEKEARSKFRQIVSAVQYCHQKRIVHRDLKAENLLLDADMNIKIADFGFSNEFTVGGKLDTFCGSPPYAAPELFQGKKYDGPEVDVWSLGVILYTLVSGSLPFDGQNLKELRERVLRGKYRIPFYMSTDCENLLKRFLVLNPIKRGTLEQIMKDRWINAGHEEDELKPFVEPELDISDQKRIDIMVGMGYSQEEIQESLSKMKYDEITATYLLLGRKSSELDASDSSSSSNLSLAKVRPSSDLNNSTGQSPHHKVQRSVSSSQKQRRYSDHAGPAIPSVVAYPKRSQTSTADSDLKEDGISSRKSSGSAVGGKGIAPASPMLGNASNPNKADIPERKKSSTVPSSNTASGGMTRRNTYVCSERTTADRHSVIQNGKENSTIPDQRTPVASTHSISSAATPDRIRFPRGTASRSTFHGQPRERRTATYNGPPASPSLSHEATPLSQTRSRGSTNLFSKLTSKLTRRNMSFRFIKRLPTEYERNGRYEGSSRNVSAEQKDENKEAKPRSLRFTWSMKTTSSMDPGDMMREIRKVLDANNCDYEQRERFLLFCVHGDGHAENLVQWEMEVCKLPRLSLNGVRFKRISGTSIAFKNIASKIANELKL
Chain of Serine/threonine-protein kinase PRP4 homolog (Homo sapiens) (Q13523 whole entry): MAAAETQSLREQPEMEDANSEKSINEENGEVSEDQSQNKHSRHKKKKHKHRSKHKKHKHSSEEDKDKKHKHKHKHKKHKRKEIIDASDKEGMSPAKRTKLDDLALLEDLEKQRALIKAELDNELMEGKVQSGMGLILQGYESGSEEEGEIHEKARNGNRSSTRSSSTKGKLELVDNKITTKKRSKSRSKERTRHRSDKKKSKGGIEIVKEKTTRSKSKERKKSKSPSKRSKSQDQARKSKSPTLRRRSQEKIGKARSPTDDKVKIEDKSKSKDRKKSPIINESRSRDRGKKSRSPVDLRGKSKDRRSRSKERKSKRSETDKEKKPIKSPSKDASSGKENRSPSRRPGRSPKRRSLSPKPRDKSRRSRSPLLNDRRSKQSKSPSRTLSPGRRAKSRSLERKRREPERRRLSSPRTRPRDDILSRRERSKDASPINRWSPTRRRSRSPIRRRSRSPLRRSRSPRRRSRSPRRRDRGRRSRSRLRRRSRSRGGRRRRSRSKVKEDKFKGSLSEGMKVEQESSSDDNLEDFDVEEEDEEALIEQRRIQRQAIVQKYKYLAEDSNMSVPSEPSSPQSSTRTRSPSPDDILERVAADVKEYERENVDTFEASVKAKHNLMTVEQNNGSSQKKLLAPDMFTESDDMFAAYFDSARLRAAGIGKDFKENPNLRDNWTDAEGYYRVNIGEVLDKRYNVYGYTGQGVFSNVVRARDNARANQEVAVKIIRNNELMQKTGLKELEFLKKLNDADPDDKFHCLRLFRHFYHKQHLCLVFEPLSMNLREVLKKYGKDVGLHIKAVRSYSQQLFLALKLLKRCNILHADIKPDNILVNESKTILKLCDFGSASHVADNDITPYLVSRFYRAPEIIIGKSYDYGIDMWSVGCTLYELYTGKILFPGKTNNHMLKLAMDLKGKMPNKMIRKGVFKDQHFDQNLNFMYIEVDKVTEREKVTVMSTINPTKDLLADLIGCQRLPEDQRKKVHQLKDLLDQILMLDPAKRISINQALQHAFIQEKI
Chain of Serine/threonine-protein kinase 25 (Homo sapiens) (O00506 whole entry, looked up): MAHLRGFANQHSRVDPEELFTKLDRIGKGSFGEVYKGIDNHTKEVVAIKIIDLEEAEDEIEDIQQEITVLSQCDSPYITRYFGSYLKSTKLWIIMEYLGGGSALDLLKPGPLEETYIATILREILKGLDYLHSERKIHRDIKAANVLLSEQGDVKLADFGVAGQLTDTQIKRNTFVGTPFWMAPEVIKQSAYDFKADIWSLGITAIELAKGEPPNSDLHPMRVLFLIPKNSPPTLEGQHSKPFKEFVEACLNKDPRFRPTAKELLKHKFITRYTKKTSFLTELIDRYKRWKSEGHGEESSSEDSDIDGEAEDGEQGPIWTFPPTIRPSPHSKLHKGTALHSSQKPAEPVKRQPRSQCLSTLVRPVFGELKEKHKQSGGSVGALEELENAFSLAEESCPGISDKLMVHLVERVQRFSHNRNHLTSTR

O=C(N[C@@H](C1CC1)C(F)(F)F)c1cc(-c2cnn3cc(-c4ccc(F)cc4)cnc23)cs1
inhibition [1]: 3%
inhibition [2]: 0%
fold change (FC) [3]: 0.07
fold change (FC) [4]: 0
fold change (FC) [5]: 0.01
fold change (FC) [6]: 0.11
fold change (FC) [7]: 0
fold change (FC) [8]: 0.21
fold change (FC) [9]: 0.08
fold change (FC) [10]: 0

CNC(=O)c1ccccc1Oc1nc(Nc2cc(OC)c(OC)c(OC)c2)ncc1Br
fold change (FC) [11]: 0
fold change (FC) [12]: 0.16

CC(C)[C@H](NC(=O)c1cc(-c2cnn3cc(-c4ccc(OCCN5CCCCC5)cc4)cnc23)cs1)C(F)(F)F
inhibition [13]: 1%
inhibition [14]: 31%
fold change (FC) [15]: 0.39
